Compound activity: PubChem BioAssay, several laboratories
SKKanGAS inh – inhibitors of SKKanGAS S. pyogenes growth in kanamycin (SK-promoter or general growth effect); BacTiter-Glo, 6 h; inhibition, % at 7.5 µM; 300,000 compounds, 1.3% hits; AID 1662;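 active means mean replicate score, as percent of positive control median, at least 50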;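 further: strain carries kanamycin resistance gene driven by streptokinase promoter and grows in 40 µg/ml kanamycin; loss of luminescence reflects streptokinase promoter inhibition or plain growth inhibition; 0% = median of DMSO wells and 100% = positive control at its reference dose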
CSC inhib – blocks cancer stem cells | 300,000 compounds, 1.1% hits | inhibition, % at 7.5 µM | AID 2717 | cancer stem cell-like cells viability, luminescence; in the data active means inhibition above about 75%; tested in HMLE shEcad cells
T cruzi repl – blocks replication of Trypanosoma cruzi; inhibition, % (no concentration beside the values); T. cruzi beta-gal in NIH3T3, luminescence, 90 h; AID 1885; 300,000 compounds, 1.4% hits;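 active means mean inhibition across valid replicates above about 55%, limit read from the data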;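 further: signal also drops with host cell toxicity which is not excluded here; 0% = plate median of DMSO wells and 100% = zero luminescence signal; higher percent means less beta-gal luminescence so fewer parasites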
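System: Mouse NIH/3T3 fibroblasts infected with β-gal-expressing T. cruzi Tulahuen C4 | Quantity: NIH/3T3 cells, 5,000 per well | Reagent: 5000 reporter trypomastigotes per well | Dosing: Compound pinned at 50 nL/well, DMSO | Schedule: 3 h host attachment, then at least 90 h co-culture | Detection: GalScreen luminescence, 60 min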
Mdm2-MdmX inh – human Mdm2/MdmX binding inhibition. inhibition, % at 8 µM. O15151+Q00987. AID 485346. SaOS-2 split-luciferase Mdm2/MdmX complementation, luminescence. 330,000 compounds, 3% hits;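 active means inhibition of at least 50% at 8 µM in the primary screen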
Target sequence (O15151 whole entry, looked up): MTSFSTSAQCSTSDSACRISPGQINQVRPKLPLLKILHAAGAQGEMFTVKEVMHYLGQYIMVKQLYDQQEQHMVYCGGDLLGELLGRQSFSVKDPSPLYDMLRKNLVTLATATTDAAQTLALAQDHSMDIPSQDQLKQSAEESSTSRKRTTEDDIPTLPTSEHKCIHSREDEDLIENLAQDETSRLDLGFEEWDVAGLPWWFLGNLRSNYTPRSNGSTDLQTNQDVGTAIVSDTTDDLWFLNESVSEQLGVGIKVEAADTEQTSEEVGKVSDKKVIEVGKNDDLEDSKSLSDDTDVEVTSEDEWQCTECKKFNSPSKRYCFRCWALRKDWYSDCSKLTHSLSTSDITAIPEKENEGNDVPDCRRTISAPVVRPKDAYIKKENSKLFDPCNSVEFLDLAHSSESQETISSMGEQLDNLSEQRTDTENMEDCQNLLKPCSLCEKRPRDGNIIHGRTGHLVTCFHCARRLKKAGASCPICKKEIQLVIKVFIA
Target sequence (Q00987 whole entry, looked up): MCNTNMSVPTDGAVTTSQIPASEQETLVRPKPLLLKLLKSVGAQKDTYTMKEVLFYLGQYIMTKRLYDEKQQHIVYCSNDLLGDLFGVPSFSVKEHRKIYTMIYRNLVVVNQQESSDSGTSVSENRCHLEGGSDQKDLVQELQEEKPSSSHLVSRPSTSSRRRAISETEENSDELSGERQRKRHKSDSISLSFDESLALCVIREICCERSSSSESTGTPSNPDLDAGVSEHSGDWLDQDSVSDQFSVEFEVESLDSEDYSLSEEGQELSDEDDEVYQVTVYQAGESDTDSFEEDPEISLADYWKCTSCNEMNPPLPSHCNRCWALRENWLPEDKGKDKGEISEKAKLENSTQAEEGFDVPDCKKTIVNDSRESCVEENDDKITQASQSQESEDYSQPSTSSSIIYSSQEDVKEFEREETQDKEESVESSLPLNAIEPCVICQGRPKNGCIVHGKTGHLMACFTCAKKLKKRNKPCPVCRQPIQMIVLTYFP
aSyn UTR inh – 5' untranslated region of α-synuclein, MLPCN primary screen; 300,000 compounds, 0.82% hits; inhibition, % (tested at 7.5 µM); AID 1813; alpha-synuclein 5'UTR reporter, inhibitor activity; in the data active means inhibition above about 60%;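 further: H4 neuroglioblastoma cells stably carrying SNCA 5'UTR luciferase fusion; 0% = DMSO wells and 100% = positive control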
Starred values were filed as active, the others as inactive. Compounds with a hit are over-represented: about 5.4% of the library has one in this group of screens.

Results for CC(/C=N/NC(=O)CSc1ccccn1)=C\c1ccc(C(C)C)cc1 ?
SKKanGAS inh: 36; CSC inhib: -16; T cruzi repl: 10; Mdm2-MdmX inh: -43; aSyn UTR inh: -254

How did Cc1ccc([N+](=O)[O-])cc1NC(=O)CN(C1CCCCC1)S(=O)(=O)c1ccc(Cl)cc1 do in these assays?
SKKanGAS inh: 13; T cruzi repl: 59*; aSyn UTR inh: 19

Results for COc1ccc(CCNC(=O)CNC(=O)Cn2ccc3ccccc3c2=O)cc1OC ?
SKKanGAS inh: 1; CSC inhib: -16; T cruzi repl: -7; Mdm2-MdmX inh: -24; aSyn UTR inh: -12

What do the screens show for `CCOC(=O)C1CCCN(S(=O)(=O)c2cc3c4c(c2)CCC(=O)N4CCC3)C1` (centres undefined)?
SKKanGAS inh: 17; T cruzi repl: 5; Mdm2-MdmX inh: 27; aSyn UTR inh: 6

How did Cc1c(Cl)cccc1NC(=O)CC1Oc2ccccc2NC1=O (centres undefined) do in these assays?
SKKanGAS inh: -3; CSC inhib: -5; T cruzi repl: -9; Mdm2-MdmX inh: 22; aSyn UTR inh: 4

How did C/C(=N\NC(=S)NCc1ccccc1)c1ccc2ccccc2c1OC(F)F do in these assays?
SKKanGAS inh: 67*; CSC inhib: 42; T cruzi repl: 33; Mdm2-MdmX inh: -9; aSyn UTR inh: 6

Results for COc1ccc(C(=O)NC(=S)NNC(=O)c2ccccc2C)cc1 ?
SKKanGAS inh: 101*; CSC inhib: 14; T cruzi repl: -13; Mdm2-MdmX inh: 37; aSyn UTR inh: 3

Results for N#Cc1c(NC(=S)NC(=O)c2ccccc2)sc2c1CCCC2 ?
SKKanGAS inh: 3; CSC inhib: 11; T cruzi repl: 14; Mdm2-MdmX inh: -14; aSyn UTR inh: -96

How did O=C(N/N=C/c1c[nH]c2ccccc12)c1ccn(Cc2ccc(Cl)cc2Cl)n1 do in these assays?
SKKanGAS inh: 55*; CSC inhib: 5; T cruzi repl: 8; Mdm2-MdmX inh: 9; aSyn UTR inh: 34

What do the screens show for `O=C(NCCCN1CCOCC1)c1ccc(Sc2ccc(Br)cc2)c([N+](=O)[O-])c1`?
SKKanGAS inh: -1; CSC inhib: 76*; T cruzi repl: 54; Mdm2-MdmX inh: -13; aSyn UTR inh: 40

How did COc1cccc(-c2cccc(NC(=O)C3CCN(Cc4nccs4)CC3)c2)c1 do in these assays?
SKKanGAS inh: -5; CSC inhib: -6; T cruzi repl: -19; Mdm2-MdmX inh: 16; aSyn UTR inh: 20

Results for Cc1ccc(C(=O)NCc2ccco2)o1 ?
SKKanGAS inh: -4; CSC inhib: -16; T cruzi repl: -6; Mdm2-MdmX inh: 21; aSyn UTR inh: 0

How did Nc1nnc(N)c2ccccc12 do in these assays?
CSC inhib: -13; T cruzi repl: 2; Mdm2-MdmX inh: -14; aSyn UTR inh: 9

What do the screens show for `CC(CCc1ccccc1)NCc1cccc2ccccc12` (centres undefined)?
SKKanGAS inh: 3; CSC inhib: 3; T cruzi repl: 18; Mdm2-MdmX inh: -26; aSyn UTR inh: 10

What do the screens show for `Cc1ccc2[nH]c(C)c(/C=N/Nc3nc4ccccc4s3)c2c1`?
SKKanGAS inh: 6; CSC inhib: -15; T cruzi repl: 61*; Mdm2-MdmX inh: 37; aSyn UTR inh: -140

Results for CN(C)CCCOC(=O)c1ccc(Cl)cc1Cl ?
SKKanGAS inh: 2; CSC inhib: 8; T cruzi repl: 62*; Mdm2-MdmX inh: -7; aSyn UTR inh: 6

What do the screens show for `CNc1nc(SCc2ccccc2Cl)nc2c1CCCC2`?
SKKanGAS inh: 34; CSC inhib: 79*; T cruzi repl: 14; Mdm2-MdmX inh: 26; aSyn UTR inh: 23

What do the screens show for `COc1cccc(/C=N/Nc2nccnc2Cl)c1O`?
SKKanGAS inh: -9; T cruzi repl: 34; Mdm2-MdmX inh: 48; aSyn UTR inh: 90*

What do the screens show for `COc1ccc(-c2nn(CCC#N)cc2C(=O)Nc2cccc(C(=O)O)c2)cc1[N+](=O)[O-]`?
SKKanGAS inh: -2; CSC inhib: -5; T cruzi repl: -4; Mdm2-MdmX inh: -7; aSyn UTR inh: 6

How did COc1cc(OC)cc(OC(=O)c2ccc3c(=O)n4c(nc3c2)CCC4)c1 do in these assays?
SKKanGAS inh: 41; CSC inhib: -12; T cruzi repl: -16; Mdm2-MdmX inh: 2; aSyn UTR inh: 3

What do the screens show for `Cc1ccc(C23CC4CC(CC(NC(=O)NCCN(C)C)(C4)C2)C3)cc1`?
SKKanGAS inh: 2; CSC inhib: 5; T cruzi repl: 59*; Mdm2-MdmX inh: 50; aSyn UTR inh: -9

What do the screens show for `Cc1ccc2cc3cc(C(=O)N(CC(=O)NC4CCCC4)c4cccc(C)c4C)sc3nc2c1`?
SKKanGAS inh: 26; CSC inhib: 21; T cruzi repl: 58*; Mdm2-MdmX inh: 22; aSyn UTR inh: 11

Results for O=C(CCCN1C(=O)NC2(CCCC2)C1=O)Nc1cccc(S(=O)(=O)N2CCOCC2)c1 ?
Mdm2-MdmX inh: 13

What do the screens show for `S=C(NCCSCc1c(Cl)cccc1Cl)Nc1ccccc1`?
T cruzi repl: 56*; Mdm2-MdmX inh: 9; aSyn UTR inh: 21

Results for CC1CCCN(S(=O)(=O)c2ccc(C(=O)Nc3nnc(C4=COCCO4)o3)cc2)C1 (centres undefined) ?
SKKanGAS inh: 66*; CSC inhib: -4; T cruzi repl: 0; Mdm2-MdmX inh: 30; aSyn UTR inh: -1

What do the screens show for `CCCCN(C)CCNC(=O)c1nn(-c2ccc(OC)cc2)c(=O)c2c1c1ccccc1n2C`?
SKKanGAS inh: 1; CSC inhib: -8; T cruzi repl: 61*; Mdm2-MdmX inh: 32; aSyn UTR inh: -39

What do the screens show for `CCOC(=O)c1c(C)[nH]c(C(=O)CSc2nccc(C)n2)c1C`?
SKKanGAS inh: -11; CSC inhib: -1; T cruzi repl: 24; Mdm2-MdmX inh: -61; aSyn UTR inh: -129

How did CCOc1ccc(S(=O)(=O)N2CCN(C(=O)CCOc3ccccc3C)CC2)cc1 do in these assays?
SKKanGAS inh: 20; CSC inhib: -1; T cruzi repl: 13; Mdm2-MdmX inh: 15; aSyn UTR inh: 10

How did CC(C)(CN1CCCC1)NS(=O)(=O)c1ccc(Cl)cc1 do in these assays?
SKKanGAS inh: -11; T cruzi repl: 9; Mdm2-MdmX inh: -27; aSyn UTR inh: 10

What do the screens show for `O=C(O)c1ccc(N2CC3CC(C2)c2cccc(=O)n2C3)c(NS(=O)(=O)c2cccc(C(F)(F)F)c2)c1` (centres undefined)?
SKKanGAS inh: -3; CSC inhib: -6; T cruzi repl: -18; Mdm2-MdmX inh: 9; aSyn UTR inh: -8

Results for OCCN1CCN(c2ncnc3sc(-c4ccccc4)cc23)CC1 ?
SKKanGAS inh: -5; T cruzi repl: 62*; Mdm2-MdmX inh: 15; aSyn UTR inh: -10

How did O=C(Nc1cccc2ccccc12)c1ccc([N+](=O)[O-])o1 do in these assays?
SKKanGAS inh: 53*; CSC inhib: 67; T cruzi repl: 3; Mdm2-MdmX inh: 49; aSyn UTR inh: -179
